Source: ChEMBL document CHEMBL1687928, “Discovery, optimization, and pharmacological characterization of novel heteroaroylphenylureas antagonists of C-C chemokine ligand 2 function” (J Med Chem, 2011)
Values after ≈ are worked out from the molar mass of the structure shown. Active and inactive are the calls of the source. The rule behind the calls is not given here.

Tests used:
[1] = target: C-C chemokine receptor type 2 (Homo sapiens) (UniProt P41597); format: cell-based; settings: HEK293
[2] = Aqueous solubility of the compound at pH 1.2; format: physicochemical
[3] = target: C-C chemokine receptor type 2 (Homo sapiens) (UniProt P41597); format: cell-based; settings: THP-1
[4] = target: T1, C-X-C chemokine receptor type 1 (Homo sapiens) (UniProt P25024); format: cell-based; settings: neutrophils
T1 sequence (whole entry): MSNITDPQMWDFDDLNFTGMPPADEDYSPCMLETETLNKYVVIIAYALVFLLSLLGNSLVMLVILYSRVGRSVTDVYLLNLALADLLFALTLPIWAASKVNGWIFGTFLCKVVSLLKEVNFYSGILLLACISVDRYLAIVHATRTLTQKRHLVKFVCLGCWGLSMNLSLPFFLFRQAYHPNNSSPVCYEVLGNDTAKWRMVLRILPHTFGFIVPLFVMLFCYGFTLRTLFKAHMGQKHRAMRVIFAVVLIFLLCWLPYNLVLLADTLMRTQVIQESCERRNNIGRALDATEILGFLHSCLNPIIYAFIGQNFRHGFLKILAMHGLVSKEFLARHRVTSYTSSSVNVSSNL

[5] = Aqueous solubility of the compound at pH 7.4; format: physicochemical
[6] = target: T2, C5a anaphylatoxin chemotactic receptor 1 (Homo sapiens) (UniProt P21730); format: cell-based; settings: CHO
T2 sequence (whole entry): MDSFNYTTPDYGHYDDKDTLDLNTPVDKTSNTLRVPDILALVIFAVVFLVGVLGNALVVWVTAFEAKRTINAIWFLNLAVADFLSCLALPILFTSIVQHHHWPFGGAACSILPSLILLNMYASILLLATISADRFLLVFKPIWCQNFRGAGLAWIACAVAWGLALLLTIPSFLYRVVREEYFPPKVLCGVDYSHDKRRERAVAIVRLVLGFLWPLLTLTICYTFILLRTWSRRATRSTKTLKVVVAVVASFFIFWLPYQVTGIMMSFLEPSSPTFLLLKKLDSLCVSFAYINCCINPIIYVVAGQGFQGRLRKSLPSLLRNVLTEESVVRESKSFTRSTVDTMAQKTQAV

THP-1 = assay: Cytotoxicity against human THP1 cells; format: cell-based
[7] = target: T3, C-X-C chemokine receptor type 2 (Homo sapiens) (UniProt P25025); format: cell-based; settings: neutrophils
T3 sequence (whole entry): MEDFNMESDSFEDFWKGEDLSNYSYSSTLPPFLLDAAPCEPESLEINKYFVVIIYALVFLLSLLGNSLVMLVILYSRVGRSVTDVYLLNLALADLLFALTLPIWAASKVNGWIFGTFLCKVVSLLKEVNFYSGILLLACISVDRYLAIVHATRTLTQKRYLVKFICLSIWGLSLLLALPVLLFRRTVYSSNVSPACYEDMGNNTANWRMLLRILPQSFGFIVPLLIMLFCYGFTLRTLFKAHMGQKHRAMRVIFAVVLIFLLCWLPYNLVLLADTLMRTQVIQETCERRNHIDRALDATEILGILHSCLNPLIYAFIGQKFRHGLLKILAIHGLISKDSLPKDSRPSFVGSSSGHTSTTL

[8] = target: C-C chemokine receptor type 2 (Homo sapiens) (UniProt P41597); assay: Antagonist activity at CCR2 in human THP1 cells assessed as inhibition of CCL2-induced calcium flux; format: functional, cell-based; settings: THP-1
In short: (§1)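 THP-1 cells in serum-free RPMI 1640 were loaded with 3 μM Fluo-3AM plus 0.1% F127 for 30 min at 37 °C. After washing, cells were resuspended at 5 × 10^6 cells/mL and kept at room temperature. They were pretreated 30 min with compound or DMSO, then stimulated with 100 ng/mL hCCL2. Fluorescence was read by flow cytometry at baseline for 15 s, then from 20 to 120 s. Inhibition is given as % of DMSO control.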

[9] = target: C-C chemokine receptor type 2 (Homo sapiens) (UniProt P41597); assay: Antagonist activity at CCR2 in human THP1 cells assessed as inhibition of CCL2-induced calcium flux at 50 uM; format: functional, cell-based; settings: THP-1; in short: as §1

Sequence of C-C chemokine receptor type 2 (Homo sapiens) (P41597 whole entry, looked up): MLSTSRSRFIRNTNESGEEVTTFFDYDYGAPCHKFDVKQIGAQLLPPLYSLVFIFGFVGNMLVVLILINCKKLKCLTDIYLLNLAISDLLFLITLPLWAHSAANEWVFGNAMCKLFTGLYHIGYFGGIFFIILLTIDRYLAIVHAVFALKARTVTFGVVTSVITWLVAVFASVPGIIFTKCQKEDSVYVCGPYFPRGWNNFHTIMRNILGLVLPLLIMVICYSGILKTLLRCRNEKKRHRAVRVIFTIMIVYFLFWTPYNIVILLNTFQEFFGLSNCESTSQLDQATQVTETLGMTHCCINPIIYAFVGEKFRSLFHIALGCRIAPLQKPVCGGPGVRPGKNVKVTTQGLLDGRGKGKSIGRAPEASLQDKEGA

| SMILES | Activity [1] | solubility [2] | Activity [3] | Activity [4] | solubility [5] | Activity [6] | CC50 (THP-1) | Activity [7] | Activity [8] | Activity [9] |
| --- | --- | --- | --- | --- | --- | --- | --- | --- | --- | --- |
| Cc1nn(C)c2ncc(C(=O)NC(=O)Nc3ccc(F)c(C(F)(F)F)c3)cc12 | inactive | 3.9 µg/mL (≈ 9.87 µM) | inactive | inactive | 5 µg/mL (≈ 12.6 µM) | inactive | > 50 µM | inactive | – | – |
| O=C(NC(=O)c1ccc2c(c1)OCO2)Nc1ccc(O)c(Cl)c1 | inactive | – | inactive | – | – | – | > 50 µM | – | Dose-dependent effect | Active |
